Laboratory results: ChEMBL document CHEMBL1132931, “Screening of new antioxidant molecules using flow cytometry” (2000)
Calls of active or inactive are those of the source. The calls are words filed in the database; no cut-off is given here.

Columns and labels:
[1] = test system: Murine-murine hybridoma (mark 3); experiment: (§1) Antioxidative property against stable murine-murine hybridoma (Mark 3) cell line; assay type: functional
[2] = Glutathione peroxidase-like activity in relation to Ebselen glutathione peroxidase-like activity; assay type: functional; parameters: concentration or dose not given beside the values
[3] = Glutathione peroxidase-like activity at 10x(E -3) M concentration as NADP+/L/min; assay type: functional
[4] = Glutathione peroxidase-like activity at 10x(E -2) M concentration as NADP+/L/min; assay type: functional
Mus musculus [5] = species: Mus musculus; experiment: Glutathione peroxidase-like activity at 10x(E -4) M concentration measured as NADP+/L/min; assay type: functional
[6] = Glutathione peroxidase-like activity in relative to Ebselen glutathione peroxidase-like activity; assay type: functional; parameters: concentration or dose not given beside the values
Method in brief: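 Glutathione peroxidase-like activity by the Paglia and Valentine method. Compound solution (100 µL) was added to phosphate buffer, pH 7, with H2O2 and GSH (1.5 × 10-1 M stock in 0.01 M HCl). NADP+ formation was read at 340 nm and expressed as µmol NADP+/L/min. Blanks checked direct NADPH oxidation by compounds. Ebselen was run as the reference.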

[7] = Glutathione peroxidase-like activity at 10x(E -4) M concentration as NADP+/L/min; traces; assay type: functional
Mus musculus [8] = species: Mus musculus; experiment: Antioxidative property against stable murine-murine hybridoma (Mark 3) cell line; fluorescence at 488 nm; assay type: functional, organism-based
Mus musculus [9] = species: Mus musculus; experiment: Antioxidative property against stable murine-murine hybridoma (Mark 3) cell line; no effect; assay type: functional, organism-based
Mus musculus [10] = species: Mus musculus; experiment: as §1; assay type: functional
[11] = Glutathione peroxidase-like activity at 10x(E -2) M concentration; assay type: functional

Compound | Effective molarity [1] | Activity [2] | Activity [3] | Activity [4] | Activity (Mus musculus [5]) | Activity [6] | Activity [7] | Effective molarity (Mus musculus [8]) | NE (Mus musculus [9]) | Effective molarity (Mus musculus [10]) | Activity [11]
CCOC(=O)c1cc2ccc3c(c4ccccc4n3C)c2s1 | 0.0001 M l-1 | 11% |  |  |  |  |  |  |  |  | 
CS(=O)(=O)n1c2c(c3ccccc31)CCc1[se]nnc1-2 | 0.0001 M l-1 |  | 31 µM | 246 µM | 18 µM/min | 23% |  |  |  |  | 
CCOC(=O)c1c2[nH]c3ccc(OC)cc3c2cc2nc(C)sc12 | 1e-05 M l-1 | 21% | 58 µM | 215 µM | 40 µM/min |  |  |  |  |  | 
c1ccc2c3c([nH]c2c1)-c1ccsc1SC3 | 1e-05 M l-1 |  | 71 µM | 75 µM | 44 µM/min | 7% |  |  |  |  | 
CCOC(=O)c1c2[nH]c3ccccc3c2cc2nc(C)sc12 | 1e-05 M l-1 | 48% | 46 µM | 506 µM | 33 µM/min |  |  |  |  |  | 
CCOC(=O)c1sc(SC)c2c1ccc1c3ccccc3[nH]c12 |  | 13% | 38 µM | 133 µM |  |  | traces | fluorescence at 488 nm |  |  | 
c1ccc2c(c1)[nH]c1c3ccsc3ccc21 | 1e-05 M l-1 |  | 25 µM | 60 µM | 26 µM/min | 6% |  |  |  |  | 
COC(=O)c1cc2ccc3c(c4ccccc4n3C)c2[se]1 | 1e-05 M l-1 |  | 31 µM | 104 µM | 29 µM/min | 10% |  |  |  |  | 
CCOC(=O)c1sc(SC)c2c1ccc1c3cc(OC)ccc3[nH]c12 |  | 14% | 9 µM | 151 µM | 26 µM/min |  |  |  |  |  | 
Cn1cnc2c3[nH]c4ccccc4c3ccc21 | 1e-05 M l-1 | 4% | 20 µM | 42 µM | 29 µM/min |  |  |  |  |  | 
CS(=O)(=O)n1c2ccccc2c2c3nn[se]c3ccc21 | 0.0001 M l-1 |  | 33 µM | 46 µM | 29 µM/min | 4% |  |  |  |  | 
c1ccc2c(c1)[nH]c1c2ccc2[se]nnc21 |  |  | 31 µM | 51 µM | 20 µM/min | 5% |  |  | inactive |  | 
VITAMIN E | 1e-10 M l-1 | 2% | 33 µM | 20 µM | 15 µM |  |  |  |  |  | 
COc1cccc2c1C(=O)c1[nH]c3ccccc3c1-2 |  | 35% | 29 µM | 369 µM | 20 µM/min |  |  |  |  | 1e-06 M l-1 | 
COc1ccc2[nH]c3ccc4nc(C)sc4c3c2c1 |  | 6% | 35 µM |  | 33 µM/min |  |  |  |  |  | 64 µM
COc1ccc2[nH]c3c4ccsc4ccc3c2c1 | 1e-06 M l-1 | 4% | 20 µM | 47 µM | 13 µM/min |  |  |  |  |  | 
Cc1nc2ccc3[nH]c4ccccc4c3c2s1 |  | 9% | 29 µM | 93 µM | 20 µM/min |  |  |  |  |  | 
COc1ccc2[nH]c3c(ccc4ccsc43)c2c1 |  | 6% | 22 µM | 60 µM | 4 µM/min |  |  |  |  |  | 
O=c1c2ccccc2[se]n1-c1ccccc1 [EBSELEN] | 1e-05 M l-1 |  | 111 µM | 1050 µM |  | 100% |  |  |  |  | 
COc1ccc2[nH]c3c(c2c1)-c1cccc(OC)c1C3=O | 1e-05 M l-1 | 6% | 26 µM | 58 µM | 11 µM/min |  |  |  |  |  | 
CS(=O)(=O)n1c2c(c3ccccc31)-c1nn[se]c1CC2 | 0 M l-1 |  | 33 µM | 140 µM | 31 µM/min | 13% |  |  |  |  | 
c1ccc2c(c1)[nH]c1c2ccc2ccsc21 | 1e-05 M l-1 |  | 20 µM | 25 µM | 27 µM/min | 2% |  |  |  |  | 
CCOC(=O)c1cc2ccc3c(c4ccccc4n3C)c2o1 | 0.0001 M l-1 | 5% | 15 µM | 53 µM | 33 µM/min |  |  |  |  |  | 
